Experimental data: ChEMBL document CHEMBL1629527, “In vitro antifungal activities of bis(alkylpyridinium)alkane compounds against pathogenic yeasts and molds” (Antimicrob Agents Chemother, 2010)

Key:
[1] = system: Cryptococcus neoformans; test: Antifungal activity against Cryptococcus neoformans after 24 to 72 hrs by broth microdilution method; type: functional
Procedure, shortened: (§1)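 Broth microdilution MIC per CLSI M27-A3 (yeasts) or M38-A2 (molds). RPMI 1640 with L-glutamine, without bicarbonate, buffered to pH 7.0 with 0.165 M MOPS. Final test range for the compounds was 0.175–87.5 μM. Incubation at 35°C with visual reading at 24–72 h. MIC was the lowest concentration giving 100% inhibition versus the growth control (azoles 50% or 100%, by organism). Each isolate was run in duplicate in two independent experiments.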

[2] = system: Cryptococcus gattii species complex; test: Antifungal activity against Cryptococcus gattii after 24 to 72 hrs by broth microdilution method; type: functional, Cryptococcus bacillisporus; procedure, shortened: as §1
[3] = system: Candida tropicalis; test: Antifungal activity against Candida tropicalis after 48 to 72 hrs; type: functional
Procedure, shortened: (§2)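 MFC: after the MIC read, 30-μl aliquots from each well without visible growth were plated onto Sabouraud dextrose agar and incubated at 35°C. Reading was at 48–72 h for yeasts and up to 7 days for molds. MFC was the lowest concentration with no colonies.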

[4] = system: Candida parapsilosis; test: Antifungal activity against Candida parapsilosis after 48 to 72 hrs; type: functional; procedure, shortened: as §2
[5] = system: Pichia kudriavzevii; test: Antifungal activity against Candida krusei after 48 to 72 hrs; type: functional; procedure, shortened: as §2
[6] = system: Candida dubliniensis; test: Antifungal activity against Candida dubliniensis after 48 to 72 hrs; type: functional; procedure, shortened: as §2
[7] = system: Meyerozyma guilliermondii; test: Antifungal activity against Candida guilliermondii after 48 to 72 hrs; type: functional; procedure, shortened: as §2
[8] = system: Cryptococcus gattii species complex; test: Antifungal activity against Cryptococcus gattii after 48 to 72 hrs; type: functional, Cryptococcus bacillisporus; procedure, shortened: as §2
[9] = Toxicity against human erythrocytes assessed as hemolysis; type: cell-based, Erythrocyte
[10] = system: Candida tropicalis; test: Antifungal activity against Candida tropicalis after 24 to 72 hrs by broth microdilution method; type: functional; procedure, shortened: as §1
[11] = system: Nakaseomyces glabratus; test: Antifungal activity against Candida glabrata after 24 to 72 hrs by broth microdilution method; type: functional; procedure, shortened: as §1
[12] = system: Candida parapsilosis; test: Antifungal activity against Candida parapsilosis after 24 to 72 hrs by broth microdilution method; type: functional; conditions: Lodderomyces parapsilosis; procedure, shortened: as §1
[13] = system: Pichia kudriavzevii; test: Antifungal activity against Candida krusei after 24 to 72 hrs by broth microdilution method; type: functional; procedure, shortened: as §1
[14] = system: Candida dubliniensis; test: Antifungal activity against Candida dubliniensis after 24 to 72 hrs by broth microdilution method; type: functional; procedure, shortened: as §1
[15] = system: Cryptococcus neoformans; test: Antifungal activity against Cryptococcus neoformans 05-202523 after 48 to 72 hrs; type: functional; procedure, shortened: as §2
[16] = system: Exophiala spinifera; test: Antifungal activity against Exophiala spinifera 03-200803 after 24 to 72 hrs by broth microdilution method; type: functional
Procedure, shortened: (§3)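 Mold isolates subcultured on potato dextrose agar, then tested by CLSI M38-A2 broth microdilution in RPMI 1640 (L-glutamine, no bicarbonate) buffered to pH 7.0 with 0.165 M MOPS. Compounds were dissolved in water and tested at a final 0.175–87.5 μM. Plates were incubated at 35°C. MIC was read visually as the lowest concentration giving 100% inhibition versus the growth control. Each isolate was run in duplicate in two independent experiments.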

[17] = system: Fusarium solani; test: Antifungal activity against Fusarium solani 04-203102 after 24 to 72 hrs by broth microdilution method; type: functional; procedure, shortened: as §3
[18] = Antifungal activity against Paecilomyces lilacinus 05-200601 after 24 to 72 hrs by broth microdilution method; type: functional; conditions: Purpureocillium lilacinum; procedure, shortened: as §3
[19] = system: Rhizopus arrhizus; test: Antifungal activity against Rhizopus oryzae 05-203111 after 24 to 72 hrs by broth microdilution method; type: functional; procedure, shortened: as §3
[20] = system: Aspergillus fumigatus; test: Antifungal activity against Aspergillus fumigatus 05-203114 after 24 to 72 hrs by broth microdilution method; type: functional; procedure, shortened: as §1
[21] = system: Aspergillus flavus; test: Antifungal activity against Aspergillus flavus ATCC 204304 after 24 to 72 hrs by broth microdilution method; type: functional; procedure, shortened: as §1
[22] = system: Aspergillus flavus; test: Antifungal activity against Aspergillus flavus 05-203758 after 24 to 72 hrs by broth microdilution method; type: functional; procedure, shortened: as §1
[23] = system: Lomentospora prolificans; test: Antifungal activity against Scedosporium prolificans 05-203060 after 24 to 72 hrs by broth microdilution method; type: functional; procedure, shortened: as §3
[24] = system: Scedosporium apiospermum; test: Antifungal activity against Scedosporium apiospermum 05-203100 after 24 to 72 hrs by broth microdilution method; type: functional; procedure, shortened: as §3
[25] = system: Cunninghamella bertholletiae; test: Antifungal activity against Cunninghamella bertholletiae 99-12187 after 24 to 72 hrs by broth microdilution method; type: functional; procedure, shortened: as §1
[26] = system: Lichtheimia corymbifera; test: Antifungal activity against Absidia corymbifera 04-200170 after 24 to 72 hrs by broth microdilution method; type: functional; procedure, shortened: as §1
[27] = system: Aspergillus fumigatus; test: Antifungal activity against Aspergillus fumigatus ATCC 204305 after 24 to 72 hrs by broth microdilution method; type: functional; procedure, shortened: as §1
[28] = system: Cryptococcus gattii species complex; test: Antifungal activity against Cryptococcus gattii 05-200122 after 24 to 72 hrs by broth microdilution method; type: functional, Cryptococcus bacillisporus; procedure, shortened: as §1
[29] = system: Cryptococcus neoformans; test: Antifungal activity against Cryptococcus neoformans 05-202523 after 24 to 72 hrs by broth microdilution method; type: functional; procedure, shortened: as §1
[30] = system: Cryptococcus neoformans; test: Antifungal activity against Cryptococcus neoformans ATCC 90112 after 24 to 72 hrs by broth microdilution method; type: functional; procedure, shortened: as §1
[31] = system: Nakaseomyces glabratus; test: Antifungal activity against Candida glabrata 04-202345 after 24 to 72 hrs by broth microdilution method; type: functional; procedure, shortened: as §1
[32] = system: Candida parapsilosis; test: Antifungal activity against Candida parapsilosis 04-202398 after 24 to 72 hrs by broth microdilution method; type: functional; conditions: Lodderomyces parapsilosis; procedure, shortened: as §1
[33] = system: Candida parapsilosis; test: Antifungal activity against Candida parapsilosis ATCC 22019 after 24 to 72 hrs by broth microdilution method; type: functional; conditions: Lodderomyces parapsilosis; procedure, shortened: as §1
[34] = system: Pichia kudriavzevii; test: Antifungal activity against Candida krusei ATCC 6258 after 24 to 72 hrs by broth microdilution method; type: functional; procedure, shortened: as §1
[35] = system: Candida albicans; test: Antifungal activity against Candida albicans ATCC 10231 after 24 to 72 hrs by broth microdilution method; type: functional; procedure, shortened: as §1
[36] = system: Candida albicans; test: Antifungal activity against Candida albicans ATCC 90028 after 24 to 72 hrs by broth microdilution method; type: functional; procedure, shortened: as §1

MIC [1]: 1.19 µg/mL | MIC50 [1]: 0.79 µg/mL | MIC90 [1]: 3.11 µg/mL | MIC [2]: 0.79 µg/mL | MIC50 [2]: 0.79 µg/mL | MIC90 [2]: 0.79 µg/mL | MIC [10]: 1.18 µg/mL | MIC50 [10]: 1.56 µg/mL | MIC90 [10]: 1.56 µg/mL | MIC [11]: 0.739 µg/mL | MIC50 [11]: 0.79 µg/mL | MIC90 [11]: 0.79 µg/mL | MIC [12]: 28.6 µg/mL | MIC50 [12]: 24.9 µg/mL | MIC90 [12]: 49.5 µg/mL | MIC [13]: 1.36 µg/mL | MIC50 [13]: 1.56 µg/mL | MIC90 [13]: 1.56 µg/mL | MIC [14]: 0.739 µg/mL | MIC50 [14]: 0.79 µg/mL | MIC90 [14]: 0.79 µg/mL | MIC [16]: 1.58 µg/mL | MIC [17]: 12.7 µg/mL | MIC [18]: 50.7 µg/mL | MIC [19]: 0.79 µg/mL | MIC [20]: 12.7 µg/mL | MIC [21]: 12.7 µg/mL | MIC [22]: 25.3 µg/mL | MIC [23]: 25.3 µg/mL | MIC [24]: 50.7 µg/mL | MIC [25]: 12.7 µg/mL | MIC [26]: 50.7 µg/mL | MIC [27]: 12.7 µg/mL | MIC [28]: 0.79 µg/mL | MIC [29]: 6.3 µg/mL | MIC [30]: 0.79 µg/mL | MIC [31]: 0.79 µg/mL | MIC [32]: 25.3 µg/mL | MIC [33]: 0.79 µg/mL | MIC [34]: 3.2 µg/mL | MIC [35]: 0.79 µg/mL | MIC [36]: 0.79 µg/mL
Compound: CCCCCCc1cc[n+](CCCCCCCCCCCC[n+]2ccc(CCCCCC)cc2)cc1.[Cl-].[Cl-]
MFC50 [3]: 1.56 µg/mL | MFC90 [3]: 1.56 µg/mL | MFC ([3]; Candida tropicalis): 0.39 µg/mL | MFC50 [4]: 49.5 µg/mL | MFC90 [4]: 49.5 µg/mL | MFC ([4]; Lodderomyces parapsilosis): 24.9 µg/mL | MFC50 [5]: 1.56 µg/mL | MFC90 [5]: 3.11 µg/mL | MFC ([5]; Pichia kudriavzevii): 0.79 µg/mL | MFC50 [6]: 0.79 µg/mL | MFC90 [6]: 0.79 µg/mL | MFC ([6]; Candida dubliniensis): 0.79 µg/mL | MFC50 [7]: 0.79 µg/mL | MFC90 [7]: 1.56 µg/mL | MFC ([7]; Meyerozyma guilliermondii): 0.39 µg/mL | MFC50 [8]: 0.79 µg/mL | MFC90 [8]: 0.79 µg/mL | MFC ([8]; Cryptococcus gattii species complex): 0.79 µg/mL | HC50 [9]: > 129 µM | IC50 [9]: > 48 µM | MFC [15]: 25.3 µg/mL
